Measured values from ChEMBL document CHEMBL1799922, “Synthesis and antimycobacterial activity of prodrugs of indeno[2,1-c]quinoline derivatives” (Eur J Med Chem, 2011).
Values after ≈ are worked out from the molar mass of the structure shown. Active and inactive are the calls of the source. The rule behind the calls is not given here.

Columns and labels:
[1] = system: Mycobacterium tuberculosis; assay: Antimicrobial activity against Mycobacterium tuberculosis H37Rv ATCC 27294 after 16 to 24 hrs by microplate alamar blue assay; assay type: functional
How it was run: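 M. tuberculosis H37Rv inoculum 2×10^5 cfu/mL (100 µL) added to twofold dilutions in Middlebrook 7H12 medium; final test range 128 µM to 0.5 µM from 12.8 mM DMSO stocks. Incubated 37 °C; day 7 Tween 80 plus Alamar Blue added, further 16-24 h at 37 °C. Fluorescence ex 530/em 590 nm; MIC = lowest concentration giving >90% fluorescence reduction versus replicate bacteria-only controls. Rifampin, isoniazid controls.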

[2] = Cytotoxicity against human U937 cells assessed as cell viability at 1.25 ug/ml after 72 hrs by MTT assay; assay type: cell-based, U-937; conditions: read-out: Activity
How it was run: (§1)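 U937 human monocytic cells plated at 1 × 10^5 cells/mL and allowed to adhere for 1 h at 37 °C in 5% CO2. Non-adherent cells were washed off with RPMI 1640. Adherent cells were exposed to compound in triplicate, with medium alone as the live control and 3% Tween 20 as the dead control. MTT (5 mg/mL in PBS) was then added for 3 h at 37 °C. Formazan was dissolved in 0.4 M HCl/isopropanol and absorbance read at 600 nm. Results are expressed as % cell viability.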

[3] = Cytotoxicity against human U937 cells assessed as cell viability at 10 ug/ml after 72 hrs by MTT assay; assay type: cell-based, U-937; conditions: read-out: Activity; how it was run: as §1
[4] = Octanol-water partition coefficient, log P of the compound at pH 7.4 at room temperature by UV spectrophotometric analysis; assay type: physicochemical
How it was run: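 Shake-flask method at room temperature: 1-octanol and phosphate buffer (pH 7.4) were pre-saturated by shaking for 24 h. Compound at 10^-4 M in equal volumes of both phases was shaken vigorously for 1 h, left to stand 15 min, then centrifuged 10 min at 10,000 rpm. UV absorbance of each phase was read at 280 nm against blanks, and P was taken as the octanol/water absorbance ratio.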

Serum = assay: Stability of the compound in 80% human blood serum assessed as hydrolysis to 2-bromo-6-(1H-imidazol-1-yl)-7H-indeno[2,1-c]quinolin-7-one oxime at 1 mg after 24 hrs at 37 degC by LC-MS analysis; assay type: ADME, cell-free; set-up: scale not given: the % may be the effect or the level left
How it was run: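 Enzymatic hydrolysis: 1 mg prodrug dissolved in 1 mL ethanol, then 200 µL preheated human blood serum diluted to 80% with 0.16 M phosphate buffer (pH 7.4) was added. Samples were kept at 37 °C (24 h) and centrifuged 10 min at 10,000 rpm. Remaining prodrug in the supernatant was monitored by TLC and LC-MS. t1/2 is the time to 50% hydrolysis.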

[5] = Stability of the compound in 10% aqueous ammonia buffer at pH 8 assessed as hydrolysis to 2-bromo-6-(1H-imidazol-1-yl)-7H-indeno[2,1-c]quinolin-7-one oxime at 1 mg at 37 degC by LC-MS analysis; assay type: physicochemical; set-up: scale not given: the % may be the effect or the level left
How it was run: (§2)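 Chemical hydrolysis: 1 mg prodrug dissolved in 1 mL of 10% aqueous ammonia in methanol (pH 8) and held in a thermostatted water bath at 37 °C, up to 24 h. Conversion to the parent oxime was followed by TLC and LC-MS. t1/2 is the time to 50% hydrolysis.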

[6] = Cytotoxicity against human U937 cells assessed as cell viability at 20 ug/ml after 72 hrs by MTT assay; assay type: cell-based, U-937; conditions: read-out: Activity; how it was run: as §1
[7] = Selectivity index, ratio CC50 for human U937 cells to MIC for Mycobacterium tuberculosis H37Rv ATCC 27294; assay type: functional, U-937
[8] = Cytotoxicity against human U937 cells assessed as cell viability at 5 ug/ml after 72 hrs by MTT assay; assay type: cell-based, U-937; conditions: read-out: Activity; how it was run: as §1
[9] = Half life in 10% aqueous ammonia buffer at pH 8 assessed as hydrolysis to 2-bromo-6-(1H-imidazol-1-yl)-7H-indeno[2,1-c]quinolin-7-one oxime at 37 degC by LC-MS analysis; assay type: physicochemical; how it was run: as §2

| SMILES | MIC [1] | viability at 72 h, 1.25 ug/ml [2] [%] | viability at 72 h, 10 ug/ml [3] [%] | logD [4] | Activity (Serum) | Activity [5] | viability at 72 h, 20 ug/ml [6] [%] | Selectivity Index [7] | viability at 72 h, 5 ug/ml [8] [%] | half-life [9] [h] |
| --- | --- | --- | --- | --- | --- | --- | --- | --- | --- | --- |
| O=C(O/N=C1\c2ccccc2-c2c1c(N1CCN(c3ccccn3)CC1)nc1ccc(Br)cc21)C1CC1 | inactive | – | – | – | – | – | – | – | – | – |
| CN(C)C(=O)OC1(C)c2ccccc2-c2c1c(-n1ccnc1)nc1ccc(Br)cc21 (stereo not drawn) | 6 µg/mL (≈ 12.9 µM) | 63 | 69 | 1.9 | Not Active | Not Active | – | – | – | – |
| O/N=C1\c2ccccc2-c2c1c(N1CCN(c3ccccn3)CC1)nc1ccc(Br)cc21 | 6.25 µg/mL (≈ 12.9 µM) | 100 | 56 | 3.3 | – | – | 49 | 71 | 100 | – |
| CCCC(=O)OC1(C)c2ccccc2-c2c1c(-n1ccnc1)nc1ccc(Br)cc21 (stereo not drawn) | inactive | – | – | – | – | – | – | – | – | – |
| O=C(/C=C/c1ccco1)O/N=C1\c2ccccc2-c2c1c(N1CCN(c3ccccn3)CC1)nc1ccc(Br)cc21 | 6 µg/mL (≈ 9.89 µM) | 100 | 85 | 1.4 | Not Active | 95% | – | – | – | 96 |
| CCCCC(=O)O/N=C1\c2ccccc2-c2c1c(N1CCN(c3ccccn3)CC1)nc1ccc(Br)cc21 | inactive | – | – | – | – | – | – | – | – | – |
| CCCCCCCCC(=O)OC1(C)c2ccccc2-c2c1c(-n1ccnc1)nc1ccc(Br)cc21 (stereo not drawn) | 1.56 µg/mL (≈ 2.93 µM) | 86 | 71 | 1.6 | Not Active | 90% | 50 | 11.4 | 75 | 288 |
| CCCCCCCCC(=O)O/N=C1\c2ccccc2-c2c1c(N1CCN(c3ccccn3)CC1)nc1ccc(Br)cc21 | inactive | – | – | – | – | – | – | – | – | – |
| CN(C)C(=O)O/N=C1\c2ccccc2-c2c1c(N1CCN(c3ccccn3)CC1)nc1ccc(Br)cc21 | 1.56 µg/mL (≈ 2.8 µM) | 100 | 68 | 2.3 | Not Active | Not Active | 47 | 88 | 100 | – |
| CCCCCCCCCCCCCCC(=O)O/N=C1\c2ccccc2-c2c1c(N1CCN(c3ccccn3)CC1)nc1ccc(Br)cc21 | inactive | – | – | – | – | – | – | – | – | – |
| CCCCC(=O)OC1(C)c2ccccc2-c2c1c(-n1ccnc1)nc1ccc(Br)cc21 (stereo not drawn) | 1.53 µg/mL (≈ 3.21 µM) | 91 | 48 | 1.7 | Not Active | 90% | 4 | 5.6 | 75 | 288 |
| CCCCCCCCCC(=O)O/N=C1\c2ccccc2-c2c1c(N1CCN(c3ccccn3)CC1)nc1ccc(Br)cc21 | inactive | – | – | – | – | – | – | – | – | – |
| CCC(=O)OC1(C)c2ccccc2-c2c1c(-n1ccnc1)nc1ccc(Br)cc21 (stereo not drawn) | inactive | – | – | – | – | – | – | – | – | – |
| CCCCCCC(=O)OC1(C)c2ccccc2-c2c1c(-n1ccnc1)nc1ccc(Br)cc21 (stereo not drawn) | 0.42 µg/mL (≈ 0.833 µM) | 85 | 68 | 1.7 | Not Active | 86% | 54 | 40.2 | 83 | 312 |
| CCCCCCCCCCCC(=O)O/N=C1\c2ccccc2-c2c1c(N1CCN(c3ccccn3)CC1)nc1ccc(Br)cc21 | inactive | – | – | – | – | – | – | – | – | – |
| CCCC(=O)O/N=C1\c2ccccc2-c2c1c(N1CCN(c3ccccn3)CC1)nc1ccc(Br)cc21 | inactive | – | – | – | – | – | – | – | – | – |
| CSCC[C@H](NC(=O)OC(C)(C)C)C(=O)O/N=C1\c2ccccc2-c2c1c(N1CCN(c3ccccn3)CC1)nc1ccc(Br)cc21 | inactive | – | – | – | – | – | – | – | – | – |

| SMILES | MIC [1] | viability at 72 h, 1.25 ug/ml [2] [%] | viability at 72 h, 10 ug/ml [3] [%] | logD [4] | Activity (Serum) | Activity [5] | viability at 72 h, 20 ug/ml [6] [%] | Selectivity Index [7] | viability at 72 h, 5 ug/ml [8] [%] | half-life [9] [h] |
| --- | --- | --- | --- | --- | --- | --- | --- | --- | --- | --- |
| O/N=C1\c2ccccc2-c2c1c(-n1ccnc1)nc1ccc(Br)cc21 | < 0.39 µg/mL | 100 | 77 | 0.2 | – | – | 77 | >5 | 91 | – |
| CCCCCCCC(=O)OC1(C)c2ccccc2-c2c1c(-n1ccnc1)nc1ccc(Br)cc21 (stereo not drawn) | 3.42 µg/mL (≈ 6.6 µM) | 87 | 52 | 1.8 | Not Active | 90% | 17 | 2.5 | 72 | 264 |
| CC(C)(C)OC(=O)NCC(=O)OC1(C)c2ccccc2-c2c1c(-n1ccnc1)nc1ccc(Br)cc21 (stereo not drawn) | 2.03 µg/mL (≈ 3.69 µM) | 90 | 62 | 1.8 | Not Active | 97% | 28 | 6 | 83 | 24 |
| CC(=O)OC1(C)c2ccccc2-c2c1c(-n1ccnc1)nc1ccc(Br)cc21 (stereo not drawn) | 1.88 µg/mL (≈ 4.33 µM) | 94 | 63 | 2.7 | Not Active | 90% | 35 | 7.5 | 90 | 240 |
| CC(C)(C)OC(=O)NC1(C(=O)O/N=C2\c3ccccc3-c3c2c(N2CCN(c4ccccn4)CC2)nc2ccc(Br)cc32)CCCC1 | inactive | – | – | – | – | – | – | – | – | – |
| CC(C)C[C@H](NC(=O)OCC1c2ccccc2-c2ccccc21)C(=O)O/N=C1\c2ccccc2-c2c1c(N1CCN(c3ccccn3)CC1)nc1ccc(Br)cc21 | inactive | – | – | – | – | – | – | – | – | – |
| CC(C)[C@H](NC(=O)OCC1c2ccccc2-c2ccccc21)C(=O)O/N=C1\c2ccccc2-c2c1c(N1CCN(c3ccccn3)CC1)nc1ccc(Br)cc21 | 1.47 µg/mL (≈ 1.82 µM) | 85 | 81 | 1.8 | 7% | 96% | 80 | >27 | 89 | 24 |
| O=C(CNC(=O)OCC1c2ccccc2-c2ccccc21)O/N=C1\c2ccccc2-c2c1c(N1CCN(c3ccccn3)CC1)nc1ccc(Br)cc21 | 6 µg/mL (≈ 7.84 µM) | 68 | 73 | 1.4 | 29% | 90% | – | – | – | 36 |
| CCCCCCC(=O)O/N=C1\c2ccccc2-c2c1c(N1CCN(c3ccccn3)CC1)nc1ccc(Br)cc21 | inactive | – | – | – | – | – | – | – | – | – |
| COc1nc2ccc(Br)cc2cc1[C@@H](c1ccccc1)[C@@](O)(CCN(C)C)c1cccc2ccccc12 [BEDAQUILINE] | 0.06 µg/mL (≈ 0.108 µM) | – | – | – | – | – | – | – | – | – |
| CCCCCCCCCCCCCC(=O)O/N=C1\c2ccccc2-c2c1c(-n1ccnc1)nc1ccc(Br)cc21 | inactive | – | – | – | – | – | – | – | – | – |
| CC(C)C[C@H](NC(=O)OC(C)(C)C)C(=O)O/N=C1\c2ccccc2-c2c1c(N1CCN(c3ccccn3)CC1)nc1ccc(Br)cc21 | inactive | – | – | – | – | – | – | – | – | – |
| CC(=O)O/N=C1\c2ccccc2-c2c1c(N1CCN(c3ccccn3)CC1)nc1ccc(Br)cc21 | inactive | – | – | – | – | – | – | – | – | – |
| CCCCCCCCCCCCCC(=O)OC1(C)c2ccccc2-c2c1c(-n1ccnc1)nc1ccc(Br)cc21 (stereo not drawn) | inactive | – | – | – | – | – | – | – | – | – |
| CC1(O)c2ccccc2-c2c1c(-n1ccnc1)nc1ccc(Br)cc21 (stereo not drawn) | 0.78 µg/mL (≈ 1.99 µM) | 93 | 64 | 1.7 | – | – | 37 | 4.3 | 64 | – |
| CN(C)C(=O)O/N=C1\c2ccccc2-c2c1c(-n1ccnc1)nc1ccc(Br)cc21 | 0.27 µg/mL (≈ 0.584 µM) | 77 | 61 | 1.1 | Not Active | Not Active | 50 | 49 | 82 | – |
| CCCCCCCCCCCCCCC(=O)OC1(C)c2ccccc2-c2c1c(-n1ccnc1)nc1ccc(Br)cc21 (stereo not drawn) | inactive | – | – | – | – | – | – | – | – | – |
